According to ChEMBL document CHEMBL1156262, “Substituted benzothiophene or benzofuran derivatives as a novel class of bone morphogenetic protein-2 up-regulators: synthesis, structure-activity relationships, and preventive bone loss efficacies in senescence accelerated mice (SAMP6) and ovariectomized rats” (J Med Chem, 2010):
Activity calls are given as the source filed them. The calls are words filed in the database; no cut-off is given here.

How the values were obtained:
[1] = Induction of BMP2 expression in mouse calcarial MC3T3-E1 cells stably transfected with mouse BMP2 promotor-luciferase assessed as upregulation rate at 4 uM; type: functional, cell-based
Procedure, shortened: (§1)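 Reporter assay in murine calvarial MC3T3-E1 cells stably carrying the mouse BMP-2 promoter fused to firefly luciferase (pGL4BMP-2). Cells grown in DMEM with 10% heat-inactivated FBS at 37 °C and 5% CO2. Test compounds at 4.0 μM; lovastatin at 0.4 μM as positive control; 0.1% DMSO as negative control. Up-regulation rate = (RLU of test − RLU of negative control)/RLU of negative control × 100.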

Mus musculus [2] = assay: Induction of bone mineral density in SAMP6 mouse assessed as whole body BMD at 30 mg/kg/day, po measured after 2 months; type: functional, organism-based
Procedure, shortened: (§2)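 SAMP6 mice, 5 months old, n = 5 per group, given compound in 0.5% methylcellulose by gavage daily. Dual-energy X-ray absorptiometry under pentobarbital anaesthesia (50 mg/kg ip), animals prone, at 0, 4, 8 and 12 weeks of treatment. Regions of interest were whole body, spine and left hind leg.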

Mus musculus [3] = assay: Induction of bone formation in SAMP6 mouse right femora assessed as trabecular formation surface percentage at 10 mg/kg/day, po measured after 3 months by bone histomorphometry; type: functional, Trabecula
Procedure, shortened: (§3)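 SAMP6 mice, 5 months old, n = 5 per group (3 male, 2 female), randomized by initial BMD. Given compound in 0.5% methylcellulose by gavage daily for 3 months. Proximal third of the right femur fixed in 4% paraformaldehyde, cut as undecalcified sections, and scored by image analysis for histomorphometry.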

Mus musculus [4] = assay: Induction of bone formation in SAMP6 mouse right femora assessed as trabecular resorption surface percentage at 10 mg/kg/day, po measured after 3 months by bone histomorphometry; type: functional, Trabecula; procedure, shortened: as §3
Mus musculus [5] = assay: Induction of bone mineral density in SAMP6 mouse assessed as spine BMD at 10 mg/kg/day, po measured after 3 months; type: functional; procedure, shortened: as §2
Mus musculus [6] = assay: Induction of bone mineral density in SAMP6 mouse assessed as left hind leg BMD at 10 mg/kg/day, po measured after 3 months; type: functional; procedure, shortened: as §2
Mus musculus [7] = assay: Induction of bone formation in SAMP6 mouse right femora assessed as average osteoid width at 10 mg/kg/day, po measured after 3 months by bone histomorphometry; type: functional; procedure, shortened: as §3
Mus musculus [8] = assay: Induction of bone mineral density in SAMP6 mouse assessed as spine BMD at 10 mg/kg/day, po measured last 2 months; type: functional, organism-based; procedure, shortened: as §2
[9] = Induction of BMP2 expression in mouse […] MC3T3-E1 cells stably transfected with mouse BMP2 promotor-luciferase assessed as upregulation rate at 0.4 uM; type: functional, cell-based; procedure, shortened: as §1
Mus musculus [10] = assay: Induction of bone formation in SAMP6 mouse right femora assessed as trabecular bone volume percentage at 10 mg/kg/day, po measured after 3 months by bone histomorphometry; type: functional, Trabecula; procedure, shortened: as §3
Mus musculus [11] = assay: Induction of bone mineral density in SAMP6 mouse assessed as whole body BMD at 10 mg/kg/day, po measured after 3 months; type: functional; procedure, shortened: as §2

| Compound | Activity [1] [%] | also measured |
| --- | --- | --- |
| CCOC(=O)c1cc2ccccc2o1 | 7.1 | – |
| CCOC(=O)c1cc2cc(C(=O)OC)ccc2s1 | 49.8 | – |
| COc1cc2cc(C(C)=O)sc2cc1OC | 37.1 | – |
| CC[C@H](C)C(=O)O[C@H]1C[C@@H](C)C=C2C=C[C@H](C)[C@H](CC[C@@H]3C[C@@H](O)CC(=O)O3)[C@H]21 [LOVASTATIN] | – | Activity (Mus musculus [2]): Active; Activity (Mus musculus [3]): 6.22%; Activity (Mus musculus [4]): 6.64%; Activity (Mus musculus [5]): 0.095 g/cm2; Activity (Mus musculus [6]): 0.046 g/cm2; Activity (Mus musculus [7]): 6.59 µm; Activity (Mus musculus [8]): Active; Activity [9]: 20.9%; Activity (Mus musculus [10]): 7.44%; Activity (Mus musculus [11]): 0.07 g/cm2 |
| CCOC(=O)c1ccc2sc(C(=O)/C=C/c3ccc(OC)cc3)cc2c1 | 1.7 | – |
| C[S+]([O-])CC(=O)c1cc2ccccc2o1 (centres undefined) | 3.9 | – |
| CCOC(=O)c1ccc2sc(C(=O)/C=C/c3ccc(OC)c(OC)c3)cc2c1 | -9.6 | – |
| CCOC(=O)c1ccc2sc(C(=O)/C=C/c3ccc(OC)c(OC)c3OC)cc2c1 | -21.5 | – |
| CS(=O)(=O)CC(=O)c1cc2ccccc2s1 | 5.1 | – |
| CCOC(=O)c1cc2cc(Cl)cc(Cl)c2o1 | -1.6 | – |
| CS(=O)(=O)CC(=O)c1cc2cc3c(cc2s1)OCO3 | -9.3 | – |
| COc1cc2cc(C(=O)C[S+](C)[O-])sc2cc1OC (centres undefined) | 13.5 | – |
| COC(=O)c1ccc2sc(C(C)=O)cc2c1 | 41.4 | – |
| CCOC(=O)c1cc2cccc(OC)c2o1 | 12.4 | – |
| O=C(/C=C/c1ccccc1Cl)c1cc2ccccc2o1 | 1.8 | – |
